{"source": "ChEMBL document CHEMBL1212805", "about": "“Evaluation of WLBU2 peptide and 3-O-octyl-sn-glycerol lipid as active ingredients for a topical microbicide formulation targeting Chlamydia trachomatis” (Antimicrob Agents Chemother, 2010)", "key": {"[1]": {"tested_on": "Chlamydia trachomatis", "test": "Antibacterial activity against Chlamydia trachomatis serovar E after 120 mins by MCC assay in presence of simulated seminal fluid", "type": "functional", "conditions": "2 h", "outline": "(§1)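 C. trachomatis serovar EBs (5 × 10⁶ IFU/ml) diluted in 100% VFS (zinc-free for SFS), 100% SFS or 10% HSA, mixed 1:1 with five 4-fold SPG dilutions (final 60 μM/30 mM top; 50% VFS, 50% SFS, 5% HSA). After 5 or 120 min, diluted 1:40, inoculated onto McCoy monolayers. Inclusions stained with anti-LPS/FITC after 36–48 h. Inhibition versus no-drug control in the same fluid; MCC is complete inhibition.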"}, "[2]": {"test": "Cytotoxicity against mouse McCoy cells after 48 hrs at =<30 uM by almar blue assay", "type": "cell-based", "outline": "(§2)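 Cytotoxicity was tested by running the MCC procedure without inoculum: compound diluted in half with SPG, then diluted 1:40 onto McCoy monolayers and incubated 48 h at 37°C. Read-out by Alamar Blue, MTT and LDH kits. SPG served as negative control and Triton X-100 as positive control. Nontoxic was defined as <10% toxicity in all methods.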"}, "[3]": {"tested_on": "Chlamydia trachomatis", "test": "Antibacterial activity against Chlamydia trachomatis serovar D after 5 mins by MCC assay in presence of simulated human serum albumin", "type": "functional", "outline": "as §1"}, "[4]": {"tested_on": "Chlamydia trachomatis", "test": "Antibacterial activity against Chlamydia trachomatis serovar D assessed as change in MCC at pH 4 to 8 after 120 mins by MCC assay in presence of sucrose- phosphate-glutamate buffer", "type": "functional, organism-based", "outline": "(§3)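 Compounds and EBs were each diluted in SPG at pH 4, 5.5, 7 or 8 and mixed 1:1, so exposure pH was constant. Five 4-fold dilutions were used (top 60 μM peptide, 30 mM lipid). After 5 or 120 min, the mix was diluted 1:40 in pH 7.5 SPG and plated on McCoy cells. Inclusion counts were compared with a no-drug control at the same pH and time.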"}, "[5]": {"tested_on": "Chlamydia trachomatis", "test": "Antibacterial activity against Chlamydia trachomatis serovar D after 120 mins by MCC assay in presence of simulated human serum albumin", "type": "functional", "conditions": "2 h", "outline": "as §1"}, "[6]": {"tested_on": "Chlamydia trachomatis", "test": "Antibacterial activity against Chlamydia trachomatis serovar L2 after 120 mins by MCC assay in presence of simulated vaginal fluid", "type": "functional", "conditions": "serovar L2, 2 h", "outline": "as §1"}, "[7]": {"tested_on": "Chlamydia trachomatis", "test": "Antibacterial activity against Chlamydia trachomatis serovar D after 5 mins by MCC assay in presence of simulated seminal fluid", "type": "functional", "outline": "as §1"}, "[8]": {"tested_on": "Chlamydia trachomatis", "test": "Antibacterial activity against Chlamydia trachomatis serovar D after 120 mins by MCC assay in presence of simulated vaginal fluid", "type": "functional", "conditions": "2 h", "outline": "as §1"}, "[9]": {"tested_on": "Chlamydia trachomatis", "test": "Antibacterial activity against Chlamydia trachomatis serovar L2 at => 6.25 mM after 5 mins relative to control", "type": "functional"}, "[10]": {"tested_on": "Chlamydia trachomatis", "test": "Antibacterial activity against Chlamydia trachomatis serovar D after 120 mins by MCC assay in presence of simulated seminal fluid", "type": "functional", "conditions": "2 h", "outline": "as §1"}, "[11]": {"tested_on": "Chlamydia trachomatis", "test": "Antibacterial activity against Chlamydia trachomatis serovar E after 120 mins by MCC assay in presence of simulated vaginal fluid", "type": "functional", "conditions": "2 h", "outline": "as §1"}, "[12]": {"tested_on": "Chlamydia trachomatis", "test": "Antibacterial activity against Chlamydia trachomatis serovar D at 1.88 mM at pH 8 after 5 mins by MCC assay in presence of sucrose- phosphate-glutamate buffer", "type": "functional, organism-based", "conditions": "in the assay text read “after 120 mins” for “after 5 mins”", "outline": "as §3"}, "[13]": {"tested_on": "Chlamydia trachomatis", "test": "Antibacterial activity against Chlamydia trachomatis serovar L2 after 120 mins by MCC assay in presence of simulated seminal fluid", "type": "functional", "conditions": "serovar L2, 2 h", "outline": "as §1"}, "[14]": {"tested_on": "Chlamydia trachomatis", "test": "Antibacterial activity against Chlamydia trachomatis serovar L2 at 3.13 mM after 120 mins relative to control", "type": "functional", "conditions": "serovar L2, 2 h", "outline": "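Serovar L2 EBs (5 × 10⁶ IFU/ml in SPG, pH 7.5) mixed 1:1 with ten 2-fold SPG dilutions (final 50 μM top peptide, 25 mM lipid), exposed 5 or 120 min, diluted 1:40, plated on McCoy cells; fixed with methanol after 36–48 h, anti-LPS/FITC stained. Triplicate wells, three fields each, three independent days; percent inhibition versus no-drug control ± SD.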"}, "[15]": {"tested_on": "Chlamydia trachomatis", "test": "Antibacterial activity against Chlamydia trachomatis serovar D at 1.88 mM at pH 5.5 after 5 mins by MCC assay in presence of sucrose- phosphate-glutamate buffer", "type": "functional, organism-based", "conditions": "in the assay text read “after 120 mins” for “after 5 mins”", "outline": "as §3"}, "[16]": {"tested_on": "Chlamydia trachomatis", "test": "Antibacterial activity against Chlamydia trachomatis serovar E after 5 mins by MCC assay in presence of simulated seminal fluid", "type": "functional", "outline": "as §1"}, "[17]": {"tested_on": "Chlamydia trachomatis", "test": "Antibacterial activity against Chlamydia trachomatis serovar D after 5 mins by MCC assay in presence of simulated vaginal fluid", "type": "functional", "outline": "as §1"}, "[18]": {"tested_on": "Chlamydia trachomatis", "test": "Antibacterial activity against Chlamydia trachomatis serovar L2 after 120 mins by MCC assay in presence of simulated human serum albumin", "type": "functional", "conditions": "serovar L2, 2 h", "outline": "as §1"}, "[19]": {"tested_on": "Chlamydia trachomatis", "test": "Antibacterial activity against Chlamydia trachomatis serovar L2 after 5 mins by MCC assay in presence of simulated seminal fluid", "type": "functional", "conditions": "serovar L2, 5 min", "outline": "as §1"}, "[20]": {"tested_on": "Chlamydia trachomatis", "test": "Antibacterial activity against Chlamydia trachomatis serovar E assessed as change in MCC at pH 4 to 8 after 5 mins by MCC assay in presence of sucrose- phosphate-glutamate buffer", "type": "functional, organism-based", "outline": "as §3"}, "[21]": {"tested_on": "Chlamydia trachomatis", "test": "Antibacterial activity against Chlamydia trachomatis serovar L2 after 5 mins by MCC assay in presence of simulated human serum albumin", "type": "functional", "conditions": "serovar L2, 5 min", "outline": "as §1"}, "[22]": {"tested_on": "Chlamydia trachomatis", "test": "Antibacterial activity against Chlamydia trachomatis serovar E assessed as change in MCC at pH 4 to 8 after 120 mins by MCC assay in presence of sucrose- phosphate-glutamate buffer", "type": "functional, organism-based", "outline": "as §3"}, "[23]": {"tested_on": "Chlamydia trachomatis", "test": "Antibacterial activity against Chlamydia trachomatis serovar E after 120 mins by MCC assay in presence of simulated human serum albumin", "type": "functional", "conditions": "2 h", "outline": "as §1"}, "[24]": {"tested_on": "Chlamydia trachomatis", "test": "Antibacterial activity against Chlamydia trachomatis serovar D assessed as change in MCC at pH 4 to 8 after 5 mins by MCC assay in presence of sucrose- phosphate-glutamate buffer", "type": "functional, organism-based", "outline": "as §3"}, "[25]": {"tested_on": "Chlamydia trachomatis", "test": "Antibacterial activity against Chlamydia trachomatis serovar D at 1.88 mM at pH 4 after 5 mins by MCC assay in presence of sucrose- phosphate-glutamate buffer", "type": "functional, organism-based", "conditions": "in the assay text read “after 120 mins” for “after 5 mins”", "outline": "as §3"}, "[26]": {"test": "Cytotoxicity against mouse McCoy cells after 48 hrs at =<30 uM by MCC assay", "type": "cell-based", "outline": "as §2"}, "[27]": {"tested_on": "Chlamydia trachomatis", "test": "Antibacterial activity against Chlamydia trachomatis serovar E after 5 mins by MCC assay in presence of simulated human serum albumin", "type": "functional", "outline": "as §1"}, "[28]": {"tested_on": "Chlamydia trachomatis", "test": "Antibacterial activity against Chlamydia trachomatis serovar L2 after 5 mins by MCC assay in presence of simulated vaginal fluid", "type": "functional", "conditions": "serovar L2, 5 min", "outline": "as §1"}, "[29]": {"tested_on": "Chlamydia trachomatis", "test": "Antibacterial activity against Chlamydia trachomatis serovar E after 5 mins by MCC assay in presence of simulated vaginal fluid", "type": "functional", "outline": "as §1"}}, "note": "Calls of active or inactive are those of the source.", "data": [{"smiles": "CCCCCCCCOC[C@H](O)CO", "values": [{"measurement": "MCC", "setting": "[1]", "result": 7.5, "unit": "mM"}, {"measurement": "Activity", "setting": "[2]", "result": "Non-toxic"}, {"measurement": "MCC", "setting": "[3]", "result": 30, "unit": "mM"}, {"measurement": "Activity", "setting": "[4]", "result": "Active"}, {"measurement": "MCC", "setting": "[5]", "result": 7.5, "unit": "mM"}, {"measurement": "MCC", "setting": "[6]", "result": 7.5, "unit": "mM"}, {"measurement": "MCC", "setting": "[7]", "result": 30, "unit": "mM"}, {"measurement": "MCC", "setting": "[8]", "result": 7.5, "unit": "mM"}, {"measurement": "inhibition (INH)", "setting": "[9]", "result": 100, "unit": "%"}, {"measurement": "MCC", "setting": "[10]", "result": 7.5, "unit": "mM"}, {"measurement": "MCC", "setting": "[11]", "result": 7.5, "unit": "mM"}, {"measurement": "Activity", "setting": "[12]", "result": "Active"}, {"measurement": "MCC", "setting": "[13]", "result": 7.5, "unit": "mM"}, {"measurement": "inhibition at 3130 µM", "setting": "[14]", "result": 98.2, "unit": "%"}, {"measurement": "Activity", "setting": "[15]", "result": "Active"}, {"measurement": "MCC", "setting": "[16]", "result": 30, "unit": "mM"}, {"measurement": "MCC", "setting": "[17]", "result": 7.5, "unit": "mM"}, {"measurement": "MCC", "setting": "[18]", "result": 7.5, "unit": "mM"}, {"measurement": "MCC", "setting": "[19]", "result": 30, "unit": "mM"}, {"measurement": "Activity", "setting": "[20]", "result": "Active"}, {"measurement": "MCC", "setting": "[21]", "result": 30, "unit": "mM"}, {"measurement": "Activity", "setting": "[22]", "result": "Active"}, {"measurement": "MCC", "setting": "[23]", "result": 7.5, "unit": "mM"}, {"measurement": "Activity", "setting": "[24]", "result": "Active"}, {"measurement": "Activity", "setting": "[25]", "result": "Active"}, {"measurement": "Activity", "setting": "[26]", "result": "Non-toxic"}, {"measurement": "MCC", "setting": "[27]", "result": 30, "unit": "mM"}, {"measurement": "MCC", "setting": "[28]", "result": 7.5, "unit": "mM"}, {"measurement": "MCC", "setting": "[29]", "result": 7.5, "unit": "mM"}]}]}
